# Assay outcomes: PubChem, several laboratories
# L major viab = Leishmania major promastigote growth inhibition, primary screen; 200,000 compounds, 9% hits; Leishmania major promastigotes, resazurin fluorescence viability; inhibition, % at 10 µM; in the data active = inhibition above about 50%;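 also: promastigotes grown with compound for 44 hours at 28 °C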
# Hsp70 act = Hsp70 transcriptional activators, primary screen, cell-based, HeLa, Hsp70 promoter luciferase, luminescence, 10 µM. HeLa Hsp70 promoter luciferase reporter; scaled: vehicle 0, proteasome-inhibitor control 100%. activation, % at 10 µM. 200,000 compounds, 0.04% hits;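 active = activation above the mean across all tested compounds plus 3 SD, cutoff set per campaign, cut at about 5.5% in these data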;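 also: 100% = MG132 at 30 µM as the positive control and 0% = DMSO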
# HSF1 activator = HSF-1 activators, primary screen, NIH3T3-HGL cells, MG132 stress, luminescence, single point; activation, % at 9 µM; 300,000 compounds, 1.7% hits; NIH3T3-HGL HSF-1 luciferase reporter, 8 h; 100% = twice DMSO control signal;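 active = mean replicate activation of at least 50% with a set share of replicates each reaching 50%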;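 also: 0% = median of the neutral control wells and 100% = twice that signal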
# T cruzi inh = inhibitors of intracellular T. cruzi growth, primary screen, luminescence, NIH3T3 host cells | T. cruzi beta-gal in NIH3T3, 90 h | inhibition, % (concentration not given with the values) | 300,000 compounds, 1.4% hits | AID 1885, 2009;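 active = mean inhibition across valid replicates above about 55%, limit read from the data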;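 also: signal also drops with host cell toxicity which is not excluded here; 0% = plate median of DMSO wells and 100% = zero luminescence signal; higher percent means less beta-gal luminescence so fewer parasites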
#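 Test system: β-gal T. cruzi (Tulahuen C4) inside NIH/3T3 cells / Quantity: 5,000 cells/well / Measured by: luminescence from GalScreen with 0.05% NP40, read after 60 min / Medium: DMEM plus 2% FBS / Measure: parasite load inhibition, % / Reagent: Tulahuen C4 trypomastigotes, 5000/well / Schedule: co-culture of at least 90 h after 3 h attachment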
# HSF1 inhib = HSF1 inhibitors in luciferase reporter cells, primary screen, cell-based, NIH3T3, luminescence; NIH3T3-HGL HSE-luciferase, MG132-induced, luminescence 8 h; stronger effect = lower value; 300,000 compounds, 0.77% hits; AID 2098, 2009; activity change, negative = inhibition, % at 7.5 µM (by protocol);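 active = more than half of replicate wells show activity change below -50%, luminescence cut by over half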;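 also: luciferase reports HSF-1 transcriptional activity via heat shock element; 0% = median of DMSO wells and -100% = zero luminescence signal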
# An asterisk follows results filed as active; x = not tested or not shown. Many of the other results were omitted from the sample, so hits are more common in it than they were.
SMILES,L major viab,Hsp70 act,HSF1 activator,T cruzi inh,HSF1 inhib
COc1ccc(CC(=O)NNC2=Nc3cccc4cccc2c34)cc1OC,x,x,-7.1,8.2,-5.7
N#Cc1cc2ccccc2nc1SCC(=O)Nc1ccccc1N1CCOCC1,-1.7,0.0,71.2*,8.6,23.7
CC1CC1C(=O)N(C)CC(=O)Nc1cccc(F)c1 (centres undefined),x,x,-6.8,-10.2,-4.3
CN(C)CCNC(=O)C(=O)c1c(-c2ccccc2)cc2ccccn12,-4.4,-0.2,-2.8,1.2,2.9
C1CN(CC23CC4CC(CC(C4)C2)C3)CCO1,80.7*,0.3,-10.6,-7.1,-6.4
Cc1ccc(OCCOc2cccc(Br)c2)c([N+](=O)[O-])n1,46.3,0.3,87.8*,24.8,62.0
CCOc1ccccc1C(=O)Nc1cc(Cl)ccc1O,79.4*,0.2,7.9,10.3,0.3
COc1ccc2c(c1)C1OCCC1C(c1ccco1)N2 (centres undefined),x,x,55.6*,-14.1,30.9
CC1(C)NC(=O)N(CC(=O)OCC(=O)Nc2cc(S(=O)(=O)N3CCCCC3)ccc2Cl)C1=O,69.8*,-0.1,-6.1,-17.4,4.6
O=C(Nc1nc2ccccc2n1Cc1ccccc1)c1ccc(COc2ccccc2[N+](=O)[O-])o1,-2.9,0.4,5.2,67.9*,-1.5
C=CCn1c(SCc2c(C)noc2C)nc2sc(C)c(C)c2c1=O,10.9,-0.4,118.7*,16.5,60.7
Cc1cc(C(=O)COC(=O)c2ccc[nH]c2=O)c(C)n1-c1ccccc1F,x,x,-63.8,-3.9,-51.3*
CCN(CCNC(=O)CN(C)S(=O)(=O)c1cccc2nsnc12)c1ccccc1,94.8*,-0.2,19.7,3.3,-1.0
CC(C)NCC(O)COCCOc1ccc(C(C)(C)C)cc1 (centres undefined),22.6,-0.1,-2.9,32.3,-6.4
CCNC(=S)N(CCc1ccccc1C)Cc1cc2cc(OC)c(OC)cc2[nH]c1=O,75.4*,-0.3,5.0,41.1,1.2
CCOc1ccc(C2c3c(oc4ccccc4c3=O)C(=O)N2c2ccc(C)cn2)cc1OC (centres undefined),79.8*,-0.2,0.5,33.2,1.1
CCc1nc2c(sc3nc4c(cc32)COC(C)(C)C4)c(=O)n1CCN(CC)CC,9.5,-0.1,8.1,-4.3,1.4
c1ccc(COc2ccc(OCCCCN3CCCCC3)cc2)cc1,100.4*,0.0,14.6,38.1,11.1
COc1cc2nc(Nc3ccc(C)c(Cl)c3)nc(N)c2cc1OC,x,x,13.5,38.1,6.9
COc1cccc(/C=C/C(=C2\C(=O)N(c3ccccc3)N=C2C)c2ccc(Br)cc2)c1OC,99.4*,0.0,x,x,x
Cc1ccc(Cn2c(O)c(N=NC(=S)Nc3ccccc3F)c3cc(S(=O)(=O)N4CCOCC4)ccc32)cc1,2.9,-0.2,x,-15.3,x
Cc1ccc(C(C)C)c(OCC(O)CN2CCN(CCO)CC2)c1 (centres undefined),1.2,0.9,0.9,12.0,-3.3
COc1ccc(-c2cc(C(=O)Nc3cc(C)on3)no2)cc1,-3.1,0.1,-7.2,-4.2,-3.6
O=C(c1ccco1)N1CCN(c2ncnc3c(-c4ccc(Cl)cc4)nsc23)CC1,x,x,-50.2,5.9,-44.4
Cc1nnc(N2CCC(C(=O)N3CCCCCC3)CC2)c2nn(-c3ccc(Cl)cc3)c(C)c12,x,x,12.3,-19.9,-2.0
SMILES,L major viab,Hsp70 act,HSF1 activator,T cruzi inh,HSF1 inhib
O=S(=O)(c1cccc(C(F)(F)F)c1)N1CCN(C(=S)NC2CC2)CC1,54.6*,-0.2,39.5,-1.2,6.9
Oc1ccccc1/C=N/Nc1nn[nH]n1,x,x,-78.7,-14.9,-74.7*
CCc1noc(C)c1C(=O)OCC(=O)N(C)c1c(N)n(Cc2ccccc2)c(=O)[nH]c1=O,x,x,-5.0,-3.8,4.6
CC1(C)Cc2c(cnn2-c2ccc(F)cc2)C(NC(=O)CCCN2CCCCC2=O)C1 (centres undefined),x,x,-7.0,11.5,0.8
O=C(COC(=O)Cc1ccc(Cl)cc1Cl)Nc1ccc(OC(F)F)cc1,69.7*,-0.3,-3.5,-23.3,1.1
COc1ccc(Nc2nnc(-c3ccc(N4CCOCC4)c([N+](=O)[O-])c3)c3ccccc23)cc1,56.9*,0.3,x,x,x
COc1ccc(NC(=O)CCN2CCN(S(=O)(=O)c3ccc(Cl)cc3)CC2)cc1,93.3*,-0.2,4.4,-7.7,-6.4
O=[N+]([O-])c1ccc(Nc2nc(NC3CCCCC3)nc(N3CCCC3)n2)cc1,98.3*,-0.3,-3.1,64.6*,5.0
